The list is not random: actives were taken first. Their share in the collection is about 1.2%.
EBNA-1 inhibitor = blocks EBNA-1 binding to DNA | EBNA-1 DNA binding, fluorescence polarization | inhibition, % at 14.8 µM | 0.34% of 300,000 active; in the data active = inhibition above about 28%
HCV core dimer = HCV core protein dimerization inhibition. 0.33% of 300,000 active. TR-FRET GST/Flag-core106 dimerization, 1536-well. AID 1899. inhibition, % at 5 µM;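 active = inhibition above the mean of all tested compounds plus 3 SD, set per screening campaign, cut at about 45% in these data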
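System: GST/Flag-tagged HCV core106 proteins. Incubation: compound-protein-antibody incubation 4 h at 22.5 °C. Technique: HTRF with 340 nm excitation, 617/671 nm emission. Medium: KF-containing HEPES buffer, pH 7.45, DTT, CHAPS, BSA. Read-out: inhibition (%) from 671 over 617 nm ratio. Also added: Eu(K)-anti-GST 90 ng/mL plus XL665-anti-Flag 1 µg/mL.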
NS3 helicase inh = inhibitors of Hepatitis C virus NS3 helicase; NS3 helicase DNA unwinding, Cy5 molecular beacon fluorescence; inhibition, % at 10.9 µM; 0.56% of 290,000 active; AID 1800;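 active = inhibition above the mean of all tested compounds plus 3 SD, set per campaign, cut at about 35% in these data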;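 also: 0% = DMSO wells and 100% = thioflavine S control wells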
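System: NS3 helicase fragment of HCV / Schedule: 1 h at 25 °C / Control set: DMSO alone as 0% and 110 µM thioflavine S as 100% / Reagent: Cy5/quencher beacon DNA duplex and ATP to start / Technique: Cy5 fluorescence / Replication: singlicate / Evaluation: % inhibition of end-to-start signal ratio versus controls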
ZTA DNA inh = blocks Epstein-Barr virus ZTA, an EBNA-1 counter-screen; 0.15% of 320,000 active; inhibition, % at 11 µM; ZTA-DNA binding, fluorescence polarization; in the data active = inhibition above about 33%
Target sequence (P03206 whole entry, looked up): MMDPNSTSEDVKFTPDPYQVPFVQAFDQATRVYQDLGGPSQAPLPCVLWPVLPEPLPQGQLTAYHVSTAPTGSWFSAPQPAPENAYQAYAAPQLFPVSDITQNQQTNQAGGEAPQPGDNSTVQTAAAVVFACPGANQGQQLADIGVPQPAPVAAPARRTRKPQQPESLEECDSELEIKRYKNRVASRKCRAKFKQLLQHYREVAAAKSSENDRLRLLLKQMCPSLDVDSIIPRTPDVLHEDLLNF
EBNA-1 confirm = EBNA-1 (EBV) inhibition, confirmation | shares compounds with EBNA-1 inhibitor | Recombinant EBNA-1 DBD, Cy5-DNA fluorescence polarization | inhibition, % at 14.8 µM | 35% of 830 active | AID 2292;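 active = mean inhibition across replicates above a set limit taken from the earlier primary screen, cut at about 28% in these data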;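 also: plate controls were EBNA-1 protein with DMSO for no effect and wells lacking EBNA-1 for full effect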
ZTA counter trip = ZTA (EBV) inhibition, triplicate counter-screen; shares compounds with EBNA-1 inhibitor; Zta-ZRE DNA binding, Cy5 fluorescence polarization; inhibition, % at 11.1 µM; 830 tested, under 10 active;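 active = mean inhibition over triplicates above a set limit taken from the primary EBNA-1 screen, cut at about 37% in these data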;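 also: purified full length Zta protein with Cy5 labeled ZRE DNA probe; 0% = Zta with DMSO and 100% = wells lacking Zta protein; inhibitors lower polarization by freeing the labeled DNA probe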
Active calls of the source: *; nt = no result shown.

SMILES	EBNA-1 inhibitor	HCV core dimer	NS3 helicase inh	ZTA DNA inh	EBNA-1 confirm	ZTA counter trip
COC(=O)c1ccc(Cn2nnc3c(=O)[nH]c(C4CCCN(S(=O)(=O)c5ccc(C)cc5)C4)nc32)cc1 (stereo not drawn)	1	21	2	2	nt	nt
COc1ccc(CNC(=S)N2CCN(S(=O)(=O)c3cccc(F)c3)CC2)cc1	40*	4	-14	2	73*	7
COc1ccccc1C(=O)N=Nc1c(O)[nH]c2ccc([N+](=O)[O-])cc12	nt	nt	-4	nt	nt	nt
O=C(Cn1cnc2ccccc2c1=O)Nc1nc2ccccc2s1	45*	6	2	5	55*	2
COc1ccc2c3c(cccc13)C(=O)CC2	nt	nt	12	nt	nt	nt
Cc1ccc(C(C(=O)NCC2CCCO2)N(Cc2ccccc2F)C(=O)Cn2nnc(-c3cccs3)n2)cc1 (stereo not drawn)	37*	17	-2	-10	-1	0
Cc1cccnc1NC(=O)c1ccc(S(=O)(=O)N2CCC(C)CC2)cc1	31*	2	nt	18	4	2
CCCCC1=CC2=CC(=O)C(C)(OC(=O)CC)C(=O)C2=CO1 (stereo not drawn)	18	18	nt	6	nt	nt
O=C(CNC(=O)c1ccc(-c2ccccc2)cc1)OCc1c(Cl)cccc1Cl	15	6	0	-9	nt	nt
O=C(Nc1cc(-c2ccccc2)nn1-c1ccccc1)c1ccccc1F	10	-1	nt	-6	nt	nt
COc1ccc(N2CCN(S(=O)(=O)c3ccc(C(=O)NCc4ccco4)cc3)CC2)cc1	38*	4	-4	-12	27	3
CC(=O)Nc1ccc(S(=O)(=O)Nc2c(NC3CCCCC3)c3ccccc3oc2=O)cc1	32*	-17	6	-12	-3	0
Cc1nc(OCC(C)C)c2sc3nc4c(cc3c2n1)COC(C)(C)C4	6	-1	0	10	nt	nt
Cc1ccc(-c2nc3ccccc3[nH]2)cc1NC(=O)c1sc2cc(Cl)ccc2c1Cl	92*	19	1	8	83*	20
CCCCNc1nc(Cl)nc(Nc2ccc(C)cc2)n1	2	4	nt	14	nt	nt
COc1ccc(-c2cc(C(=O)Nc3c(C)nn(Cc4ccccc4)c3C)no2)cc1	14	2	-1	-11	nt	nt
Cc1ccc(NC(=O)CCn2c(=S)oc3ccccc32)cc1	43*	4	9	-4	55*	1
Cc1cc(C)c(S(=O)(=O)N2CCN(C(=O)c3cc4ccccc4oc3=O)CC2)c(C)c1	nt	nt	nt	21	nt	nt
COCCn1c(Cc2ccccc2)nnc1SCC(=O)NC(C)C	87*	-6	8	19	3	3
COc1ccc(S(=O)(=O)NCC2CCC(C(=O)O)CC2)cc1 (stereo not drawn)	4	2	9	10	nt	nt
O=C(CNC(=O)c1ccc(-c2ccccc2)cc1)OCc1c(F)cccc1Cl	44*	13	-6	-17	76*	-12
Cc1ccc(N=Nc2ccc(O)c(/C=N\NC(=O)c3ccc(N)cc3)c2)cc1C	38*	24	9	-3	-6	23
COc1cc(-c2nc3n(n2)C(c2cccc(OC)c2OC)C2=C(CCCC2=O)N3)cc(OC)c1OC (stereo not drawn)	85*	4	5	3	112*	0
CCC(C)[C@H]1CNCCN1CCC12CC3CC(CC(C3)C1)C2 (stereo partly drawn)	nt	nt	nt	-10	nt	nt
CCn1cc(/C=N/NC(=O)c2cc3c(ccc4ccccc43)o2)c2ccccc21	62*	30	5	-2	8	10
SMILES	EBNA-1 inhibitor	HCV core dimer	NS3 helicase inh	ZTA DNA inh	EBNA-1 confirm	ZTA counter trip
Cc1cccn2c(=O)c(C=O)c(Nc3ccccc3)nc12	0	-7	4	-3	nt	nt
Cn1cc(/C=C2/SC(=O)N(CC(=O)Nc3ccc4c(c3)OCO4)C2=O)c2ccccc21	56*	26	-4	3	64*	14
Cc1onc(-c2ccccc2Cl)c1C(=O)NCc1nc(-c2ccc(C(F)(F)F)cc2)no1	-8	-2	7	2	nt	nt
Cn1c(=NC(=O)c2ccc(S(=O)(=O)N3CCCc4ccccc43)cc2)sc2cc(S(C)(=O)=O)ccc21	-7	0	1	-14	nt	nt
CCN(CC(=O)NCc1cccs1)C(=O)/C=C/c1cc(Br)ccc1OC(F)F	nt	nt	nt	14	nt	nt
O=C(NCc1ccco1)c1ccc(S(=O)(=O)N2CCCCC2)cc1	4	-2	20	1	nt	nt
COc1cccc(-c2cc(=O)c3cc(NC(=O)c4ccc(N(C)C)cc4)ccc3[nH]2)c1	42*	8	9	0	16	-2
CC(=O)NC(=S)Nc1ccc(NC(=S)NC(=O)/C=C/c2ccco2)cc1	43*	18	12	1	32*	15
Cn1c(N)c(C(=O)COC(=O)CSc2cccc3cccc(Cl)c23)c(=O)n(C)c1=O	32*	15	5	6	46*	22
Cc1c(NS(=O)(=O)c2ccc3c(c2)CCN3C(=O)C2CC2)c(=O)n(-c2ccccc2)n1C	43*	-3	-3	4	-4	0
Cc1cc(C)cc(NC(=O)C2CCCN(S(=O)(=O)c3c(C)noc3C)C2)c1 (stereo not drawn)	44*	-14	1	-5	3	2
CCOC(=O)c1c(C)[nH]c(C(=O)COC(=O)CCS(=O)(=O)c2ccc(C)cc2)c1C	39*	5	-20	1	29*	6
Cc1ccc(CNC(=O)CN(C(=O)C2(C)CC(=O)N=C3C=CC=CN32)c2ccc(F)cc2)cc1 (stereo not drawn)	-2	-2	-6	0	nt	nt
O=C(NCC1CCCO1)c1nn2c(C(F)(F)F)cc(-c3ccco3)nc2c1Cl (stereo not drawn)	8	9	-1	2	nt	nt
COc1ccc(NC(=O)c2cc(S(=O)(=O)N3CCc4ccccc43)cn2C)cc1OC	40*	-3	-5	7	39*	-1
COc1ccccc1OCC(=O)Nc1cc(C(F)(F)F)ccc1-n1cncn1	-2	-3	nt	12	nt	nt
Cc1ccc(NC(=O)NCc2ccc3c(c2)OCO3)cc1C	30*	3	3	6	-2	6
O=C(Nc1ccc(Oc2ccc3c(c2)C(=O)N(c2ccc(O)cc2)C3=O)cc1)c1cccs1	28*	10	-5	22	55*	13
CCOC(=O)CNC(=O)N1CCCC(C(=O)c2ccccc2SC)C1 (stereo not drawn)	9	6	-10	-1	nt	nt
Cc1cccc(NS(=O)(=O)c2ccc3c(c2)NC(=O)CO3)c1C	-9	1	-4	1	nt	nt
O=c1oc2c(O)c(O)cc3c(=O)oc4c(O)c(O)cc1c4c23	39*	6	31	26	47*	37*
COc1ccc(C(=O)Nc2ccc(C3(C#N)CCCC3)cc2)cc1	56*	2	-1	18	13	2
COc1cc(C(=O)Oc2ccc(/C=N/NC(=O)c3ccncc3)cc2)cc(OC)c1OC	34*	8	-2	0	-14	-11
N#Cc1ccsc1NC(=O)COC(=O)c1cc2ccccc2cc1O	48*	22	13	8	14	5
Cc1ccc(S(=O)(=O)N2CCCC(C(=O)Nc3cccnc3)C2)cc1 (stereo not drawn)	-1	-5	12	-10	nt	nt
Cc1oc(-c2ccc(-c3ccccc3)cc2)nc1CN(CCO)C(C)C	-5	-5	-26	-11	nt	nt

Bioassay records (PubChem BioAssay)
